Common to all, as to assay type: functional
Experiment [1] in a line: Growth inhibition of human DU145 cells measured after 48 hrs by sulforhodamine B assay. Conditions: DU-145, 48 h. An outline of the steps:
(§1)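 Cells were seeded in RPMI1640 with 5% fetal bovine serum and incubated 24 h before serial dilutions of sample were added. After 48 h exposure, cells were fixed with trichloroacetic acid and stained with sulforhodamine B, and optical density was read by plate reader.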
For orientation: In SRB staining, fixed cells bind dye roughly in proportion to their protein.

A short description of experiment [2]: Growth inhibition of human BxPC3 cells measured after 48 hrs by sulforhodamine B assay. Conditions: BXPC-3, 48 h. An outline of the steps:
as §1

Experiment [3] can be described thus: Growth inhibition of human SF268 cells measured after 48 hrs by sulforhodamine B assay. Conditions: SF-268, 48 h. An outline of the steps: as §1
The nature of experiment [4]: Growth inhibition of human KM20L2 cells measured after 48 hrs by sulforhodamine B assay. Conditions: KM-20L2, 48 h. An outline of the steps: as §1
The test system of another experiment is MCF7. The experiment in a line: Growth inhibition of human MCF7 cells measured after 48 hrs by sulforhodamine B assay. Particulars: MCF7, 48 h. An outline of the steps: as §1
A further experiment concerns NCI-H460. The experiment in a line: Growth inhibition of human NCI-H460 cells measured after 48 hrs by sulforhodamine B assay. Particulars: NCI-H460, 48 h. An outline of the steps:
as §1

The test system of another experiment is P388. The experiment in a line: Growth inhibition of mouse P388 cells measured after 48 hrs by sulforhodamine B assay. Conditions: P388, 48 h, read-out: ED50 (the source's name).

From ChEMBL document CHEMBL3808349, “Antineoplastic Agents. 585. Isolation of Bridelia ferruginea Anticancer Podophyllotoxins and Synthesis of 4-Aza-podophyllotoxin Structural Modifications” (2016) come the findings set out here.

Converted amounts (≈) assume the structure as drawn.

As to `COc1cc(C2C3=C(COC3=O)N(CCc3ccc([N+](=O)[O-])cc3)c3cc4c(cc32)OCO4)cc(OC)c1OC` (stereo not drawn), the GI50 in experiment [1] stood at 0.3 µg/mL (≈ 0.549 µM); in experiment [2], 0.39 µg/mL (≈ 0.714 µM); in experiment [3] it was 0.2 µg/mL (≈ 0.366 µM); in experiment [4], 0.26 µg/mL (≈ 0.476 µM); in the experiment on MCF7, 0.08 µg/mL (≈ 0.146 µM); in the experiment with NCI-H460 it was 0.3 µg/mL (≈ 0.549 µM).

As to `COc1cc(C2C3=C(COC3=O)N(CCc3ccc(Cl)cc3)c3cc4c(cc32)OCO4)cc(OC)c1OC` (stereo not drawn), the concentration for 50% growth inhibition (GI50) in experiment [1] amounted to 0.31 µg/mL (≈ 0.578 µM); in experiment [2], 0.54 µg/mL (≈ 1.01 µM); in experiment [3], 0.35 µg/mL (≈ 0.653 µM); in experiment [4], 0.37 µg/mL (≈ 0.69 µM); in the experiment on MCF7, 0.34 µg/mL (≈ 0.634 µM); in the experiment with NCI-H460 it was 0.3 µg/mL (≈ 0.56 µM). Moreover, the EC50 in the experiment on P388 came to 2.6 µg/mL (≈ 4.85 µM).

With `O=C1OCC2=C1C(c1cccc3c1OCO3)c1cc3c(cc1N2)OCO3` (stereo not drawn), the GI50 is 0.041 µg/mL (≈ 0.117 µM) in experiment [1]; 0.065 µg/mL (≈ 0.185 µM) in experiment [2]; 0.0089 µg/mL (≈ 0.0253 µM) in experiment [3]; 0.0039 µg/mL (≈ 0.0111 µM) in the experiment on MCF7; 0.021 µg/mL (≈ 0.0598 µM) in the experiment on NCI-H460. Besides, in the experiment on P388, the EC50 stood at 0.17 µg/mL (≈ 0.484 µM).

With `COc1cc(C2C3=C(COC3=O)N(CCc3ccccn3)c3cc4c(cc32)OCO4)cc(OC)c1OC` (stereo not drawn), the GI50 in experiment [1] was 0.42 µg/mL (≈ 0.836 µM); in experiment [2] it was 0.38 µg/mL (≈ 0.756 µM); in experiment [3], 0.33 µg/mL (≈ 0.657 µM); in experiment [4] it was 0.29 µg/mL (≈ 0.577 µM); in the experiment on MCF7, 0.32 µg/mL (≈ 0.637 µM); in the experiment with NCI-H460, 0.34 µg/mL (≈ 0.677 µM). Also, the EC50 with P388 turned out to be 2.5 µg/mL (≈ 4.97 µM).

Consider `COc1cc(C2C3=C(COC3=O)N(CCCO)c3cc4c(cc32)OCO4)cc(OC)c1OC` (stereo not drawn), for which the 50% growth inhibitory concentration (GI50) is 0.49 µg/mL (≈ 1.08 µM) in experiment [1]; 0.48 µg/mL (≈ 1.05 µM) in experiment [2]; 0.36 µg/mL (≈ 0.79 µM) in experiment [3]; 0.38 µg/mL (≈ 0.834 µM) in experiment [4]; 0.34 µg/mL (≈ 0.746 µM) in the experiment with MCF7; 0.33 µg/mL (≈ 0.725 µM) with NCI-H460. Further, the EC50 in the experiment on P388 was 0.28 µg/mL (≈ 0.615 µM).

In the case of `COc1cc(C2C3=C(COC3=O)N(CCc3ccc(F)cc3)c3cc4c(cc32)OCO4)cc(OC)c1OC` (stereo not drawn), the GI50 is 2.5 µg/mL (≈ 4.81 µM) in experiment [1]; 0.9 µg/mL (≈ 1.73 µM) in experiment [2]; 0.52 µg/mL (≈ 1 µM) in experiment [3]; 2.4 µg/mL (≈ 4.62 µM) in experiment [4]; 0.42 µg/mL (≈ 0.808 µM) in the experiment on MCF7; 2.3 µg/mL (≈ 4.43 µM) in the experiment with NCI-H460. Further, the EC50 in the experiment on P388 was 3.3 µg/mL (≈ 6.35 µM).

On to `COc1ccc(C2C3=C(COC3=O)Nc3cc(OC)c(OC)c(OC)c32)cc1O` (stereo not drawn), for which the concentration for 50% growth inhibition (GI50) in experiment [1] was above 10 µg/mL; in experiment [2] it was 6.5 µg/mL (≈ 16.3 µM); in experiment [3], 7.3 µg/mL (≈ 18.3 µM); in the experiment on MCF7 it was 7 µg/mL (≈ 17.5 µM); in the experiment with NCI-H460 it was 10.1 µg/mL (≈ 25.3 µM). Further, the EC50 in the experiment on P388 was 0.78 µg/mL (≈ 1.95 µM).

Consider `COc1cc(C2C3=C(COC3=O)Nc3cc(OC)c(OC)c(OC)c32)cc(OC)c1OC` (stereo not drawn), for which the GI50 in experiment [1] came out at 3.3 µg/mL (≈ 7.44 µM); in experiment [2], 5.6 µg/mL (≈ 12.6 µM); in experiment [3], 3.6 µg/mL (≈ 8.12 µM); with MCF7 it was 1.7 µg/mL (≈ 3.83 µM); in the experiment with NCI-H460, 3.6 µg/mL (≈ 8.12 µM). The EC50 in the experiment on P388 turned out to be 1.3 µg/mL (≈ 2.93 µM).

For the molecule `COc1cc(C2C3=C(COC3=O)N(C3CCC3)c3cc4c(cc32)OCO4)cc(OC)c1OC` (stereo not drawn), the GI50 stood at 0.047 µg/mL (≈ 0.104 µM) in experiment [1]; 0.04 µg/mL (≈ 0.0886 µM) in experiment [2]; 0.026 µg/mL (≈ 0.0576 µM) in experiment [3]; 0.032 µg/mL (≈ 0.0709 µM) in experiment [4]; 0.026 µg/mL (≈ 0.0576 µM) in the experiment on MCF7; 0.028 µg/mL (≈ 0.062 µM) in the experiment with NCI-H460. Besides, in the experiment with P388, the EC50 stood at 0.24 µg/mL (≈ 0.532 µM).

`COc1cc(C2C3=C(COC3=O)N(C3CCCCC3)c3cc4c(cc32)OCO4)cc(OC)c1OC` (stereo not drawn): the GI50 was 0.27 µg/mL (≈ 0.563 µM) in experiment [1]; 0.17 µg/mL (≈ 0.355 µM) in experiment [2]; 0.066 µg/mL (≈ 0.138 µM) in experiment [3]; 0.24 µg/mL (≈ 0.5 µM) in experiment [4]; 0.052 µg/mL (≈ 0.108 µM) in the experiment with MCF7; 0.27 µg/mL (≈ 0.563 µM) in the experiment with NCI-H460. For the same molecule, in the experiment on P388, the EC50 stood at 3.4 µg/mL (≈ 7.09 µM).

With `COc1cc(C2C3=C(COC3=O)Nc3cc4c(cc32)OCO4)cc(OC)c1OC` (stereo not drawn), in the experiment on P388, the EC50 turned out to be 0.0018 µg/mL (≈ 0.00453 µM).

Turning to `COc1cc([C@@H]2c3cc4c(c(O[C@@H]5O[C@H](CO)[C@@H](O)[C@H](O)[C@H]5O)c3C[C@H]3COC(=O)[C@@H]32)OCO4)cc(OC)c1OC`, the GI50 in experiment [1] is above 1 µg/mL; in experiment [2], above 1 µg/mL; in experiment [3] it was 0.27 µg/mL (≈ 0.468 µM); in experiment [4], above 1 µg/mL; with MCF7, 0.85 µg/mL (≈ 1.47 µM); in the experiment on NCI-H460, 0.28 µg/mL (≈ 0.486 µM). Besides, the EC50 in the experiment on P388 was determined as 0.21 µg/mL (≈ 0.364 µM).

On to `COc1cc([C@@H]2c3cc4c(c(O)c3C[C@H]3COC(=O)[C@@H]32)OCO4)cc(OC)c1OC` [BETA-PELTATIN A], for which the GI50 was found to be 0.0021 µg/mL (≈ 0.00507 µM) in experiment [1]; 0.0012 µg/mL (≈ 0.0029 µM) in experiment [2]; 0.0004 µg/mL (≈ 0.000965 µM) in experiment [3]; 0.0076 µg/mL (≈ 0.0183 µM) in experiment [4]; 0.00055 µg/mL (≈ 0.00133 µM) in the experiment on MCF7; 0.00077 µg/mL (≈ 0.00186 µM) with NCI-H460. For the same molecule, the EC50 in the experiment on P388 worked out at 0.0031 µg/mL (≈ 0.00748 µM).

As for `COc1cc([C@H]2c3cc4c(cc3C[C@H]3COC(=O)[C@H]32)OCO4)cc(OC)c1OC` [ISOPICRODEOXYPODOPHYLLOTOXIN], the EC50 in the experiment on P388 is below 0.1 µg/mL.

`COc1cc([C@@H]2c3cc4c(cc3[C@H](O)[C@H]3COC(=O)[C@H]23)OCO4)cc(OC)c1OC` [PODOFILOX]: the EC50 in the experiment with P388 was 0.0043 µg/mL (≈ 0.0104 µM).

As a reminder, the GI50 is the concentration at which growth is held to half of that of the control. Low readings indicate more potent growth inhibition, high ones less potent growth inhibition.
